Source: the M2OR odorant receptor database
Changes are numbered by the printed parent chain.

How the values were obtained:
Settings in all cases: stereoisomer not certain
[1] = target: T1, OR2B6 (Homo sapiens) (UniProt P58173)
T1 sequence (whole entry): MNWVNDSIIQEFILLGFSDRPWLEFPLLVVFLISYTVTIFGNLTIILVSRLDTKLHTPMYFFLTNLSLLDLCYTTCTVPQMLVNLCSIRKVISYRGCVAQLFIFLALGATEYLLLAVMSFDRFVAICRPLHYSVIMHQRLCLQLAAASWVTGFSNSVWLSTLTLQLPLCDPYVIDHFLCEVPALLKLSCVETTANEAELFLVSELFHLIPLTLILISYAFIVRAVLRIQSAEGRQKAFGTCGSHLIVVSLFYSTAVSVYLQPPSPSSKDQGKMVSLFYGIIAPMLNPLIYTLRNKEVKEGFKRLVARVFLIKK
How it was run: (§1)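 Values were gathered from published papers (main text and supplementary material), with extra details requested from the original authors when needed, and checked for typos and inconsistencies. Each receptor–molecule pair is called responsive (active) if the original authors judged the measured signal statistically different from baseline, and non-responsive (inactive) otherwise. Assay methods varied by source, often transient mammalian cell-line luciferase assays. Recorded details include cell line, G-protein, co-transfected protein and tags.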

[2] = target: T2, OR2C1 (Homo sapiens) (UniProt O95371)
T2 sequence (whole entry): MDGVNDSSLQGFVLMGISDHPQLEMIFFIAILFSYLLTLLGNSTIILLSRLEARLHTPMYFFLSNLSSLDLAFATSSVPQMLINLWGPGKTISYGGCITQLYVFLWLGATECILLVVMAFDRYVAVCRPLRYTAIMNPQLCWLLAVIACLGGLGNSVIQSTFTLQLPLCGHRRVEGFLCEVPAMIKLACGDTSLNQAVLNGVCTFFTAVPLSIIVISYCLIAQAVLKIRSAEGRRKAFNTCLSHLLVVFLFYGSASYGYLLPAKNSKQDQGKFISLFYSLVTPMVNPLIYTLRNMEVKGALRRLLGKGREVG
How it was run: as §1

[3] = target: T3, OR2C3 (Homo sapiens) (UniProt Q8N628)
T3 sequence (whole entry): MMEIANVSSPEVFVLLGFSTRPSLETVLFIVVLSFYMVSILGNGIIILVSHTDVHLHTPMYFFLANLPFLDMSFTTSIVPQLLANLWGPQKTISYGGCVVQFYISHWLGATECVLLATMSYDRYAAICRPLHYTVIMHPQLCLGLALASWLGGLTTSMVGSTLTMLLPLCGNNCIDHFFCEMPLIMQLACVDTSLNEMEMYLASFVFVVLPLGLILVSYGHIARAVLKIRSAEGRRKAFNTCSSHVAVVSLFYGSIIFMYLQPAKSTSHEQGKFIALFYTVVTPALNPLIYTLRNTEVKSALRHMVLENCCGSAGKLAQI
How it was run: as §1

[4] = target: T4, OR2D2 (Homo sapiens) (UniProt Q9H210)
T4 sequence (whole entry): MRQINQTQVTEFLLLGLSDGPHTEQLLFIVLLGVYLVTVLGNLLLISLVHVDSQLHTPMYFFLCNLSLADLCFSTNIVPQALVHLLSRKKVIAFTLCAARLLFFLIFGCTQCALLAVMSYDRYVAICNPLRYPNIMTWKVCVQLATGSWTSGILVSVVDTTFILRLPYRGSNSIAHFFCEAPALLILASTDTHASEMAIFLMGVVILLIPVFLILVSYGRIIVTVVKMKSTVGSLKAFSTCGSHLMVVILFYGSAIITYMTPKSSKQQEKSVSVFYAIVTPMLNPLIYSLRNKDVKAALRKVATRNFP
How it was run: as §1

[5] = target: T5, OR2D3 (Homo sapiens) (UniProt Q8NGH3)
T5 sequence (whole entry): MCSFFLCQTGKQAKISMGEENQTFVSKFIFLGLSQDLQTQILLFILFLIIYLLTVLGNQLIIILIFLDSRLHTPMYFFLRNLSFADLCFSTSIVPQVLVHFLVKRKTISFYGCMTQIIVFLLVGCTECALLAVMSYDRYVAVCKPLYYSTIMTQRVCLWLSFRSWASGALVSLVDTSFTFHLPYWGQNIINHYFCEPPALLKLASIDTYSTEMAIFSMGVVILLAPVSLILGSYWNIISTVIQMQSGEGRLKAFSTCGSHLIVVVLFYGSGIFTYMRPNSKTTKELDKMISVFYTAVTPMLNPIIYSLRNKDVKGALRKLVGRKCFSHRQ
How it was run: as §1

[6] = target: T6, OR2B3 (Homo sapiens) (UniProt O76000)
T6 sequence (whole entry): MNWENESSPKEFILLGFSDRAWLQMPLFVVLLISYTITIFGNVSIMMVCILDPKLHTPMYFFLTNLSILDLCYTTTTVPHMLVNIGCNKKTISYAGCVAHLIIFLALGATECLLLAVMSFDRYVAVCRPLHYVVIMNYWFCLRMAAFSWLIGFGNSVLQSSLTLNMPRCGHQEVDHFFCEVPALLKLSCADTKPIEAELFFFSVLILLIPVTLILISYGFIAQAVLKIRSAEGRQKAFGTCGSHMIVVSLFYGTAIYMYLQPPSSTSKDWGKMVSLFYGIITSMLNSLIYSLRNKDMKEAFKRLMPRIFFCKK
How it was run: as §1

[7] = test system: T7, OR2BB
T7 sequence (whole entry): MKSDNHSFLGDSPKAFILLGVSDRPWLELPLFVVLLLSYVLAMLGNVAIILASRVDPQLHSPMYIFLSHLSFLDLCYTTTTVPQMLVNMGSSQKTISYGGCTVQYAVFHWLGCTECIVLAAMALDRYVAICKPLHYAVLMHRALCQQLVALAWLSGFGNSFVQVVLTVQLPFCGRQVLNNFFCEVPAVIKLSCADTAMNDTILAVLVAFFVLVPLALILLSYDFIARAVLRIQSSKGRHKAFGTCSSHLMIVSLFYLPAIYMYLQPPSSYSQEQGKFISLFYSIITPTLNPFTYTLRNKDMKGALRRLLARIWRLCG
How it was run: as §1

[8] = test system: T8, OR2BB; remark: listed apart in the source
T8 sequence (whole entry): T7 sequence (whole entry) with D223G
How it was run: as §1

[9] = test system: T9, OR2C1
T9 sequence (whole entry): T2 sequence (whole entry) with C149W
How it was run: as §1

[10] = test system: T10, OR2C3
T10 sequence (whole entry): T3 sequence (whole entry) with T20A, P68S, L289V
How it was run: as §1

[11] = test system: T11, OR2C3; remark: listed apart in the source
T11 sequence (whole entry): T3 sequence (whole entry) with P68S
How it was run: as §1

[12] = test system: T12, OR2D2 S148P I163T M202T
T12 sequence (whole entry): T4 sequence (whole entry) with S148P, I163T, M202T
How it was run: as §1

[13] = test system: T13, OR2D3 R155W
T13 sequence (whole entry): T5 sequence (whole entry) with R155W
How it was run: as §1

[14] = test system: OR2C1; remark: listed apart in the source
How it was run: as §1
Target sequence in this assay (as listed by the source): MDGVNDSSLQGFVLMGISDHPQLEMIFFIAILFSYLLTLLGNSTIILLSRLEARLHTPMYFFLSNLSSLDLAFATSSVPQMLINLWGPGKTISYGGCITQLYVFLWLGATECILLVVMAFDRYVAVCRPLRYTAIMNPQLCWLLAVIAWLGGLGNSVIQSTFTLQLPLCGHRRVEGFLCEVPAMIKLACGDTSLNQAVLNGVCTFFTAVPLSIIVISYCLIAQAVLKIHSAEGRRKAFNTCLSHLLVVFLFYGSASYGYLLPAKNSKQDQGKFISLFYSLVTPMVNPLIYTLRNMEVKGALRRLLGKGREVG

[15] = test system: OR2C1; remark: listed apart in the source
How it was run: as §1
Target sequence in this assay (as listed by the source): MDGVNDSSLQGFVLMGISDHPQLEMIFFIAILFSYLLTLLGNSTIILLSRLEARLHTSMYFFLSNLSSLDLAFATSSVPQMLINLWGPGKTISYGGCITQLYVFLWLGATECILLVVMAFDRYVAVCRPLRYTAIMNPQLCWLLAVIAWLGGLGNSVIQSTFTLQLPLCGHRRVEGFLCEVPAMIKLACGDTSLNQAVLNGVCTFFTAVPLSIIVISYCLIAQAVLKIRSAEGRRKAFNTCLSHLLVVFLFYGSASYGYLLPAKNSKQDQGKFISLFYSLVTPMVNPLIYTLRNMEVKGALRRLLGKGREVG

[16] = test system: OR2C1; remark: listed apart in the source
How it was run: as §1
Target sequence in this assay (as listed by the source): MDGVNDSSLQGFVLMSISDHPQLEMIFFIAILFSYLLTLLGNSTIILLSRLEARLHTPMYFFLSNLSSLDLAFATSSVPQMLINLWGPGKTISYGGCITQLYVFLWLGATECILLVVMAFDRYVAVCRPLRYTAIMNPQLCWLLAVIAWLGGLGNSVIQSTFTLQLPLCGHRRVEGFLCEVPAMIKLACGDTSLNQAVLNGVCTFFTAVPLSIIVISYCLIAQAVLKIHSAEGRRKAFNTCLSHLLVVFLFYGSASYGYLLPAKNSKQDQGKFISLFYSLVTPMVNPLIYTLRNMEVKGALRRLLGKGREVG

[17] = test system: OR2C1; remark: listed apart in the source
How it was run: as §1
Target sequence in this assay (as listed by the source): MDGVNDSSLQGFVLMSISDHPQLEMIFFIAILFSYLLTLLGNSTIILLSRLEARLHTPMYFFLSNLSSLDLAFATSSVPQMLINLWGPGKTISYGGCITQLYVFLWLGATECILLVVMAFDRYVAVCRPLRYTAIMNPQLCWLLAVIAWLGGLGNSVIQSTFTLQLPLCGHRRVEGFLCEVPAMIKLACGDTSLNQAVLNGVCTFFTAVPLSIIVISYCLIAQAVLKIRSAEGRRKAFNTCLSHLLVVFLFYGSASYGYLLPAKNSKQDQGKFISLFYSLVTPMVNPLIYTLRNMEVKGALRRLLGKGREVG

[18] = test system: T14, OR2C1; remark: listed apart in the source
T14 sequence (whole entry): T2 sequence (whole entry) with G16S, C149W, C169Y, R229H
How it was run: as §1

SMILES: CC1CCCCCCCCCCCCC(=O)C1 (stereo not given)
- odorant receptor agonist call [1]: inactive
- odorant receptor agonist call [2]: inactive
- odorant receptor agonist call [3]: inactive
- odorant receptor agonist call [4]: inactive
- odorant receptor agonist call [5]: inactive

SMILES: CCCCOC=O
- odorant receptor agonist call [2]: inactive

SMILES: CCCCCCCCCCO
- odorant receptor agonist call [2]: inactive

SMILES: CC(=O)OCc1ccccc1
- odorant receptor agonist call [6]: inactive
- odorant receptor agonist call [2]: inactive

SMILES: CCC1OC(C)=C(O)C1=O (stereo not given)
- odorant receptor agonist call [6]: inactive
- odorant receptor agonist call [1]: inactive
- odorant receptor agonist call [7]: inactive
- odorant receptor agonist call [8]: inactive
- odorant receptor agonist call [2]: inactive
- odorant receptor agonist call [9]: inactive
- odorant receptor agonist call [10]: inactive
- odorant receptor agonist call [11]: inactive
- odorant receptor agonist call [4]: inactive
- odorant receptor agonist call [12]: inactive
- odorant receptor agonist call [5]: inactive
- odorant receptor agonist call [13]: inactive

SMILES: CCCCCCC(=O)[O-].[H+]
- odorant receptor agonist call [2]: inactive

SMILES: CCCCCCCO
- odorant receptor agonist call [2]: inactive

SMILES: CCCCCC(=O)C(C)C(C)=O (stereo not given)
- odorant receptor agonist call [6]: inactive
- odorant receptor agonist call [1]: inactive
- odorant receptor agonist call [2]: inactive
- odorant receptor agonist call [3]: inactive
- odorant receptor agonist call [4]: inactive
- odorant receptor agonist call [5]: inactive

SMILES: CCCCCC=O
- odorant receptor agonist call [2]: inactive

SMILES: CC(=O)c1c(C)c([N+](=O)[O-])c(C(C)(C)C)c([N+](=O)[O-])c1C
- odorant receptor agonist call [1]: inactive
- odorant receptor agonist call [2]: inactive
- odorant receptor agonist call [3]: inactive
- odorant receptor agonist call [4]: inactive
- odorant receptor agonist call [5]: inactive

SMILES: CC(CO)CS (stereo not given)
- odorant receptor agonist call [6]: inactive
- odorant receptor agonist call [1]: inactive
- odorant receptor agonist call [2]: inactive
- odorant receptor agonist call [3]: inactive
- odorant receptor agonist call [4]: inactive
- odorant receptor agonist call [5]: inactive

SMILES: CCCCC(=O)CC
- odorant receptor agonist call [2]: inactive

SMILES: CCCCCCCCS
- odorant receptor agonist call [14]: active
- odorant receptor agonist call [9]: active
- odorant receptor agonist call [15]: active
- odorant receptor agonist call [16]: active
- odorant receptor agonist call [17]: active
- odorant receptor agonist call [18]: active

SMILES: O=C([O-])C[SH2+]
- odorant receptor agonist call [9]: active
- odorant receptor agonist call [18]: inactive
